Experimental data: ChEMBL document CHEMBL1151773, “Synthesis and biological evaluation of amide derivatives of (5,6-dimethoxy-2,3-dihydro-1H-inden-1-yl)acetic acid as anti-inflammatory agents with reduced gastrointestinal ulcerogenecity” (Eur J Med Chem, 2008)

Experiments:
Rattus norvegicus [1] = test: Antiinflammatory activity in Wistar rat assessed as inhibition of carrageenan-induced hind paw edema volume at 100 mg/kg, po administered 60 mins before carrageenan challenge after 4 hrs relative to control; format: functional
Mus musculus = test: Analgesic activity in Swiss albino mouse assessed as inhibition of acetic acid-induced writhing at 100 mg/kg, po administered 60 mins before acetic acid challenge after 5 to 15 mins relative to control; format: functional
Outline: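 Female Swiss albino mice, 20±5 g, fasted overnight with free water access, dosed orally; 1 h later injected i.p. with 1% v/v acetic acid at 0.1 ml/10 g. Writhes (full hind-limb extension) counted for 15 min, starting 5 min after injection; only animals giving 20 or more writhes used. % inhibition = 100(1−Wt/Wc) vs control group mean; six animals per group.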

Rattus norvegicus [2] = test: Antiinflammatory activity in Wistar rat assessed as inhibition of carrageenan-induced hind paw edema volume at 100 mg/kg, po administered 60 mins before carrageenan challenge after 2 hrs relative to control; format: functional
Rattus norvegicus [3] = test: Antiinflammatory activity in Wistar rat assessed as inhibition of carrageenan-induced hind paw edema volume at 100 mg/kg, po administered 60 mins before carrageenan challenge after 6 hrs relative to control; format: functional
Rattus norvegicus [4] = test: Antiinflammatory activity in Wistar rat assessed as inhibition of carrageenan-induced hind paw edema volume at 100 mg/kg, po administered 60 mins before carrageenan challenge after 3 hrs relative to control; format: functional
Rattus norvegicus [5] = test: Antiinflammatory activity in Wistar rat assessed as inhibition of carrageenan-induced hind paw edema volume at 100 mg/kg, po administered 60 mins before carrageenan challenge after 24 hrs relative to control; format: functional
Rattus norvegicus [6] = test: Antiinflammatory activity in Wistar rat assessed as inhibition of carrageenan-induced hind paw edema volume at 100 mg/kg, po administered 60 mins before carrageenan challenge after 1 hr relative to control; format: functional
Rattus norvegicus [7] = test: Antipyretic activity in Wistar rat assessed as change in LPS-induced rectal temperature at 100 mg/kg, po administered 30 mins before LPS challenge after 7 hrs; format: functional
Outline: (§1)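 Adult female Wistar rats, 170±20 g, fasted 24 h, dosed orally at 09:00; 30 min later E. coli 0111:B4 phenol-extracted LPS in apyrogenic saline given i.p. Rectal temperature by telethermometer probe just before and 1–7 h hourly after LPS; temperature index calculated from these readings. n = 6.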

Rattus norvegicus [8] = test: Antipyretic activity in Wistar rat assessed as change in LPS-induced rectal temperature at 100 mg/kg, po administered 30 mins before LPS challenge after 2 hrs; format: functional; outline: as §1
Rattus norvegicus [9] = test: Antipyretic activity in Wistar rat assessed as change in LPS-induced rectal temperature at 100 mg/kg, po administered 30 mins before LPS challenge after 1 hr; format: functional; outline: as §1
Rattus norvegicus [10] = test: Gastrointestinal toxicity in Wistar rat assessed as ulcer index at 100 mg/kg, po after 6 hrs; format: organism-based; design: dose 100 mg/kg, route oral; settings: in vivo
Outline: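 Female Wistar rats, 175±25 g, fasted 24 h, dosed orally once; sacrificed 6 h later by cervical dislocation. Stomach opened along greater curvature, saline-washed, mucosa inspected with a hand lens. Lesions graded I (edema/hyperemia/petechiae), II (hemorrhagic lesions with small erosions), III (deep ulcers); UI = nI + 2nII + 3nIII. Mean ± SEM, n = 6.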

Rattus norvegicus [11] = test: Antipyretic activity in Wistar rat assessed as change in LPS-induced rectal temperature at 100 mg/kg, po administered 30 mins before LPS challenge after 5 hrs; format: functional; outline: as §1
Rattus norvegicus [12] = test: Antipyretic activity in Wistar rat assessed as change in LPS-induced rectal temperature at 100 mg/kg, po administered 30 mins before LPS challenge after 3 hrs; format: functional; outline: as §1
Rattus norvegicus [13] = test: Antipyretic activity in Wistar rat assessed as change in LPS-induced rectal temperature at 100 mg/kg, po administered 30 mins before LPS challenge after 4 hrs; format: functional; outline: as §1
Rattus norvegicus [14] = test: Antipyretic activity in Wistar rat assessed as change in LPS-induced rectal temperature at 100 mg/kg, po administered 30 mins before LPS challenge after 6 hrs; format: functional; outline: as §1
Rattus norvegicus [15] = test: Antiarthritic activity in Albino rat assessed as inhibition of Freund's complete adjuvant-induced paw volume at 100 mg/kg, po administered for 14 days daily once starting a day before adjuvant challenge measured on day 3; format: functional
Outline: (§2)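 Female albino rats, 160±10 g, six per group, dosed orally once daily for 14 days starting the day before 0.1 ml Freund's complete adjuvant into the right hind paw subplantar surface. Both hind paw volumes, measured up to a mark at the lateral malleolus, taken before and daily after adjuvant.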

Rattus norvegicus [16] = test: Antiarthritic activity in Albino rat assessed as inhibition of Freund's complete adjuvant-induced paw volume at 100 mg/kg, po administered for 14 days daily once starting a day before adjuvant challenge measured on day 8; format: functional; outline: as §2
Rattus norvegicus [17] = test: Antiarthritic activity in Freund's complete adjuvant challenged Albino rat model assessed as change in body weight at 100 mg/kg, po administered for 14 days daily once starting a day before adjuvant challenge; format: functional; settings: 336 h, read-out: INH
Rattus norvegicus [18] = test: Antiarthritic activity in Albino rat assessed as inhibition of Freund's complete adjuvant-induced paw volume at 100 mg/kg, po administered for 14 days daily once starting a day before adjuvant challenge measured on day 13; format: functional; outline: as §2

| Structure (SMILES) | inhibition in vivo at 100 mg/kg (Rattus norvegicus [1]) [%] | inhibition in vivo at 100 mg/kg (Mus musculus) [%] | inhibition in vivo at 100 mg/kg (Rattus norvegicus [2]) [%] | inhibition in vivo at 100 mg/kg (Rattus norvegicus [3]) [%] | inhibition in vivo at 100 mg/kg (Rattus norvegicus [4]) [%] | inhibition in vivo at 100 mg/kg (Rattus norvegicus [5]) [%] | inhibition in vivo at 100 mg/kg (Rattus norvegicus [6]) [%] | Activity (Rattus norvegicus [7]) [°C] | Activity (Rattus norvegicus [8]) [°C] | Activity (Rattus norvegicus [9]) [°C] | UI (Rattus norvegicus [10]) | Activity (Rattus norvegicus [11]) [°C] | Activity (Rattus norvegicus [12]) [°C] | Activity (Rattus norvegicus [13]) [°C] | Activity (Rattus norvegicus [14]) [°C] | inhibition in vivo at 100 mg/kg (Rattus norvegicus [15]) [%] | inhibition in vivo at 100 mg/kg (Rattus norvegicus [16]) [%] | inhibition in vivo at 100 mg/kg (Rattus norvegicus [17]) [g] | inhibition in vivo at 100 mg/kg (Rattus norvegicus [18]) [%] |
| --- | --- | --- | --- | --- | --- | --- | --- | --- | --- | --- | --- | --- | --- | --- | --- | --- | --- | --- | --- |
| CNC(=O)CC1CCc2cc(OC)c(OC)cc21 (stereo not drawn) | 29.7 | 21.2 | 30 | 24.1 | 29 | 33.3 | 15.6 | – | – | – | – | – | – | – | – | – | – | – | – |
| CCCNC(=O)CC1CCc2cc(OC)c(OC)cc21 (stereo not drawn) | 26.6 | 26.9 | 28 | 22.2 | 29 | 26.7 | 18.8 | – | – | – | – | – | – | – | – | – | – | – | – |
| COc1cc2c(cc1OC)C(CC(=O)NC(C)C)CC2 (stereo not drawn) | 39.1 | 29.3 | 37 | 37 | 30.4 | 30 | 31.2 | 0.59 | -1.51 | -0.41 | 0 | 0.43 | -0.39 | 0.19 | 0.55 | – | – | – | – |
| COc1cc2c(cc1OC)C(CC(=O)NC(C)(C)C)CC2 (stereo not drawn) | 32.8 | 41.8 | 32 | 31.5 | 33.3 | 40 | 31.2 | – | – | – | – | – | – | – | – | – | – | – | – |
| CCCCNC(=O)CC1CCc2cc(OC)c(OC)cc21 (stereo not drawn) | 25 | 39.4 | 24 | 24.1 | 27.5 | 36.7 | 31.2 | – | – | – | – | – | – | – | – | – | – | – | – |
| COc1cc2c(cc1OC)C(CC(=O)N1CCCCC1)CC2 (stereo not drawn) | 32 | 44.7 | 22 | 31.5 | 31.9 | 40 | 18.8 | – | – | – | – | – | – | – | – | – | – | – | – |
| COc1cc2c(cc1OC)C(CC(=O)N(C)C)CC2 (stereo not drawn) | 35.9 | 22.6 | 36 | 33.3 | 34.8 | 23.3 | 25 | – | – | – | – | – | – | – | – | – | – | – | – |
| COc1cc2c(cc1OC)C(CC(=O)N1CCCC1)CC2 (stereo not drawn) | 24.2 | 19.2 | 20 | 22.2 | 26.1 | 33.3 | 4.69 | – | – | – | – | – | – | – | – | – | – | – | – |
| COc1cc2c(cc1OC)C(CC(=O)N1CCNCC1)CC2 (stereo not drawn) | 40.6 | 68.8 | 44 | 33.3 | 42 | 65 | 62.5 | 0.16 | -1.23 | -0.45 | 0 | 0.11 | -0.85 | -0.18 | 0.19 | 35.3 | 28.8 | 3.11 | 2.35 |
| CC(=O)Oc1ccccc1C(=O)O [ASPIRIN] | – | 61.5 | – | – | – | – | – | 0.23 | -1.45 | -0.43 | – | 0.11 | -0.51 | 0.05 | 0.17 | – | – | – | – |
| COc1cc2c(cc1OC)C(CC(=O)O)CC2 (stereo not drawn) | 23.9 | 44 | 24 | 20.4 | 27.5 | 26.7 | 18.8 | – | – | – | – | – | – | – | – | – | – | – | – |
| COc1cc2c(cc1OC)C(CC(N)=O)CC2 (stereo not drawn) | 31.2 | 24.6 | 31 | 27.8 | 30.4 | 26.7 | 18.8 | – | – | – | – | – | – | – | – | – | – | – | – |
| COc1cc2c(cc1OC)C(CC(=O)NC1CCCC1)CC2 (stereo not drawn) | 45.3 | 37 | 52 | 40.7 | 43.5 | 46.7 | 40.6 | – | – | – | – | – | – | – | – | – | – | – | – |
| COc1cc2c(cc1OC)C(CC(=O)N1CCOCC1)CC2 (stereo not drawn) | 13.3 | 23.6 | 14 | 14.8 | 19.6 | 23.3 | 15.6 | – | – | – | – | – | – | – | – | – | – | – | – |
| CCN(CC)C(=O)CC1CCc2cc(OC)c(OC)cc21 (stereo not drawn) | 37.5 | 27.4 | 40 | 31.5 | 37.7 | 16.7 | 31.2 | – | – | – | – | – | – | – | – | – | – | – | – |
| CCNC(=O)CC1CCc2cc(OC)c(OC)cc21 (stereo not drawn) | 26.6 | 23.6 | 26 | 20.4 | 26.1 | 33.3 | 15.6 | – | – | – | – | – | – | – | – | – | – | – | – |
| COc1cc2c(cc1OC)C(CC(=O)NC1CC1)CC2 (stereo not drawn) | 17.2 | 32.7 | 14 | 11.1 | 18.8 | 0 | 21.9 | – | – | – | – | – | – | – | – | – | – | – | – |
| COc1cc2c(cc1OC)C(CC(=O)NCc1ccccc1)CC2 (stereo not drawn) | 18.8 | 48 | 24 | 30.6 | 14.4 | 43.3 | 18.8 | – | – | – | – | – | – | – | – | – | – | – | – |
| CCCCCNC(=O)CC1CCc2cc(OC)c(OC)cc21 (stereo not drawn) | 40.6 | 71.7 | 34 | 35.2 | 37.7 | 46.7 | 34.4 | – | – | – | – | – | – | – | – | – | – | – | – |
| COc1cc2c(cc1OC)C(CC(=O)NCCO)CC2 (stereo not drawn) | 9.37 | 29.8 | 0 | 13 | 12.3 | 13.3 | 0 | 0.66 | -1.93 | -0.65 | – | 0.57 | 0.17 | 0.34 | 0.65 | – | – | – | – |
